Results as given in publication PMC8314423 (Journal of medicinal chemistry, 2018).

Columns and labels:
[1] = tested on: RAS-GTP levels in HeLa cells; experiment: RAS-GTP levels in HeLa cells; format: cell-based; conditions: 10 min treatment; for change in RAS-GTP levels: up to 30 μM
How it was run: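 HeLa (WT KRAS) cells exposed to test compound for 10 min at concentrations up to 30 μM. RAS-GTP levels were measured together with the accompanying pERK1/2 T202/Y204 levels. EGF (50 ng/mL, 5 min) served as the positive control for pathway stimulation. Data are representative of two independent experiments.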

[2] = target: SOS1-mediated nucleotide exchange on RAS (Homo sapiens, UniProt Q07889); experiment: SOS1-mediated nucleotide exchange assay; format: biochemical
SOS1-mediated nucleotide exchange on RAS, sequence (Q07889 564-1049 limits assumed): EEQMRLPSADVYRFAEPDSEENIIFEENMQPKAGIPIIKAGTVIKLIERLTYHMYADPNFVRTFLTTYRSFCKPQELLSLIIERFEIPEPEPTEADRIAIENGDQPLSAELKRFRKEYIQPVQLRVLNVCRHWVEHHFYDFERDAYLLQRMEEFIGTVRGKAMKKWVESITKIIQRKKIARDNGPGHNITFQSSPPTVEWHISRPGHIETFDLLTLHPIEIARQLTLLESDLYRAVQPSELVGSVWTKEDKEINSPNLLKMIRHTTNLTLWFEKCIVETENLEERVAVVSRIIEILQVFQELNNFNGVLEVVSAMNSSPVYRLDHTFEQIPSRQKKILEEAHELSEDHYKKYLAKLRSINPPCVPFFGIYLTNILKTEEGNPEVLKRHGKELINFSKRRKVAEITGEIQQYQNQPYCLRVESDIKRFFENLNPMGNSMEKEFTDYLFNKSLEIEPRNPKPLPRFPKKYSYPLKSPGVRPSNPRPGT
SOS1-mediated nucleotide exchange on RAS, sequence (P01112 1-166 partner limits assumed): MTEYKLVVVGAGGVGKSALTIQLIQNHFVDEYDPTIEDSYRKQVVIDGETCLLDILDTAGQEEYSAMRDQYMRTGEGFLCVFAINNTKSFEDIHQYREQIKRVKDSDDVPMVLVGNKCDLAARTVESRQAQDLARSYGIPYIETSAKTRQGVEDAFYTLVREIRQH

SMILES	change in RAS-GTP levels [1]	further results
Cc1cc(Cn2c(N3CC4(CNC4)C3)nc3c(-c4cncnc4C)cc(Cl)cc32)cc(C)c1F [Compound 60, 6-Chloro-1-(4-fluoro-3,5-dimethylbenzyl)-4-(4-methylpyrimidin-5-yl)-2-(2,6-diazaspiro[3.3]heptan-2-yl)-1H-benzo[d]imidazole]	only modest increases in RAS-GTP levels	–
Cc1cc2ncn(Cc3ccc(F)c(Cl)c3)c2cc1C [Compound 4, 1-(3-Chloro-4-fluorobenzyl)-5,6-dimethyl-1H-benzo[d]imidazole]	–	nucleotide exchange activation ([2]; in words): negligible nucleotide exchange activation
Cc1cc(Cn2c(N3CCNCC3)nc3c(N4CCN(C)CC4)cc(Cl)cc32)cc(C)c1F [Compound 42, 6-Chloro-1-(4-fluoro-3,5-dimethylbenzyl)-4-(4-methylpiperazin-1-yl)-2-(piperazin-1-yl)-1H-benzo[d]imidazole]	substantial increases in RAS-GTP levels at 10–30 μM	lowest concentration inducing small increases in RAS-GTP [1]: 0.3 µM
Cc1ncncc1-c1cc(Cl)cc2c1nc(N1CC3(CNC3)C1)n2Cc1ccc(F)cc1 [Compound 61, 6-Chloro-1-(4-fluorobenzyl)-4-(4-methylpyrimidin-5-yl)-2-(2,6-diazaspiro[3.3]heptan-2-yl)-1H-benzo[d]imidazole]	only modest increases in RAS-GTP levels	–
Cc1cc(Cn2c(N3CC4(CNC4)C3)nc3c(N4CCN(C)CC4)cc(Cl)cc32)cc(C)c1F [Compound 64, 6-Chloro-1-(4-fluoro-3,5-dimethylbenzyl)-4-(4-methylpiperazin-1-yl)-2-(2,6-diazaspiro[3.3]heptan-2-yl)-1H-benzo[d]imidazole]	substantial increases in RAS-GTP levels at 10–30 μM	lowest concentration inducing small increases in RAS-GTP [1]: 0.3 µM
Cc1cc(Cn2c(N3CCNCC3)nc3ccc(Cl)cc32)cc(C)c1F [Compound 29, 6-Chloro-1-(4-fluoro-3,5-dimethylbenzyl)-2-(piperazin-1-yl)-1H-benzo[d]imidazole]	–	EC50 [2]: < 1000 nM
Cc1cc(Cn2c(N3CCNCC3)nc3c(-c4cncnc4C)cc(Cl)cc32)cc(C)c1F [Compound 55, 6-Chloro-1-(4-fluoro-3,5-dimethylbenzyl)-4-(4-methylpyrimidin-5-yl)-2-(piperazin-1-yl)-1H-benzo[d]imidazole]	only modest increases in RAS-GTP levels	–
